Results published in the RNAGym collection of RNA variant scans (doi:10.1038/s41586-018-0170-7).

B1: tRNA (parent)
chain: GUUCCGUUGGCGUAAUGGUAACGCGUCUCCCUCCUAAGGAGAAGACUGCGGGUUCGAGUCCCGUACGGAACG

Variants of: B1
Test: yeast fitness, log relative to wild type (ln ratio); higher = fitter; tRNA-Arg(CCU), competitive growth, 37 C, 1 M NaCl
In short: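 In BY4742 missing the chromosomal gene, a combinatorial tRNA-Arg(CCU) variant library was maintained on a HIS3 centromeric plasmid. Selection ran ~6.5 generations (~26.5 h) in SC-HIS 1M NaCl at 37 °C, following 4 generations in SC-HIS at 30 °C, with three outputs per input and variant counts by 125 bp paired-end Illumina sequencing. Fitness is the natural log of a genotype's generations relative to the wild type's, with generations taken as inverse-variance-weighted, OD-scaled log2 output/input frequency.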
With G1A G6U C27U A43C C46U C66U A69G A70U C71U the “yeast fitness (ln)” value was -0.565.
In the case of G1A U2G C66U A69G A70G, the “yeast fitness (ln)” value is reported as -0.243.
In the case of G1A U2C G6U C66U A70U C71U, the “yeast fitness (ln)” value is reported as -0.095.
For G6A C27U A43C C46U C66A A69G A70U, the “yeast fitness (ln)” value was -0.28.
In the case of U2G G6U A69G A70U C71U, the “yeast fitness (ln)” value is reported as -0.26.
For U2C G6A A43C C46U A70U, the “yeast fitness (ln)” value was -0.0234.
With G6U C27U C66A A69G A70U C71U the “yeast fitness (ln)” value was -0.378.
With U2G G6U C27U A69G A70U the “yeast fitness (ln)” value was -0.227.
With G1A C27U A70U the “yeast fitness (ln)” value was -0.112.
For U2C G6U C27U C46U C66U A69G A70G, the “yeast fitness (ln)” value was -0.3.
With G1A U2G G6A C27U C46U C66U A70U the “yeast fitness (ln)” value was -0.28.
In the case of G1A G6A C27U A70U C71U, the “yeast fitness (ln)” value is reported as -0.23.
In the case of U2C G6A C46U C66U A69G A70G C71U, the “yeast fitness (ln)” value is reported as -0.00401.
For U2G A43C C71U, the “yeast fitness (ln)” value was -0.102.
With G6U A43C C46U A69G the “yeast fitness (ln)” value was -0.176.
For U2G C27U A69G A70U, the “yeast fitness (ln)” value was -0.0281.
With A43C C66U A69G the “yeast fitness (ln)” value was -0.174.
In the case of G1A U2C G6A C46U C66U A70G, the “yeast fitness (ln)” value is reported as -0.0233.
With G6A A70G C71U the “yeast fitness (ln)” value was -0.175.
In the case of G6A C27U A69G A70G C71U, the “yeast fitness (ln)” value is reported as -0.265.
In the case of U2G G6A C27U C66U A69G A70G C71U, the “yeast fitness (ln)” value is reported as -0.272.
With G1A U2G G6U C27U C46U C66U A69G A70G the “yeast fitness (ln)” value was -0.308.
With U2G G6U C46U A69G A70G C71U the “yeast fitness (ln)” value was -0.217.
In the case of G6U C66U A69G A70G, the “yeast fitness (ln)” value is reported as -0.271.
In the case of G1A U2C G6A A70U, the “yeast fitness (ln)” value is reported as -0.0459.
In the case of A43C C46U C71U, the “yeast fitness (ln)” value is reported as -0.00724.
For U2G G6U C27U A43C C46U A69G A70G C71U, the “yeast fitness (ln)” value was -0.33.
With G1A C27U C66U A70U C71U the “yeast fitness (ln)” value was -0.342.
For U2C C27U C46U A70U C71U, the “yeast fitness (ln)” value was -0.09.
For G6A C46U C66U, the “yeast fitness (ln)” value was 0.00319.
In the case of G1A U2C G6U A43C C46U C71U, the “yeast fitness (ln)” value is reported as -0.143.
With C27U C46U C66U A69G C71U the “yeast fitness (ln)” value was -0.286.
For G1A U2G C46U C66A A69G A70U, the “yeast fitness (ln)” value was -0.0906.
For G1A U2G G6A A43C C46U C66A A70G, the “yeast fitness (ln)” value was -0.26.
With G1A U2C G6U A43C C46U C66A C71U the “yeast fitness (ln)” value was -0.3.
For U2C G6U C46U A70G C71U, the “yeast fitness (ln)” value was -0.0274.
With U2C G6A C66U C71U the “yeast fitness (ln)” value was -0.28.
In the case of G1A U2G G6U C27U C46U C66U A69G A70U C71U, the “yeast fitness (ln)” value is reported as -0.462.
In the case of G1A G6A C46U C66A A70U, the “yeast fitness (ln)” value is reported as -0.134.
In the case of U2G A43C C66U A69G C71U, the “yeast fitness (ln)” value is reported as -0.455.
With G1A G6U C66U A70U the “yeast fitness (ln)” value was -0.154.
In the case of G1A U2G G6A C27U C46U A69G A70U C71U, the “yeast fitness (ln)” value is reported as -0.379.
In the case of U2G G6A C27U C66U, the “yeast fitness (ln)” value is reported as -0.0928.
With U2C G6A C27U C46U A69G A70G the “yeast fitness (ln)” value was -0.236.
In the case of C27U A43C C46U C66U A69G A70U, the “yeast fitness (ln)” value is reported as -0.285.
For G6U C27U C66U A69G A70U C71U, the “yeast fitness (ln)” value was -0.416.
With G1A U2G G6U C66A A70U C71U the “yeast fitness (ln)” value was -0.0122.
For C27U C66U A70U C71U, the “yeast fitness (ln)” value was -0.276.
For C27U A43C A70U C71U, the “yeast fitness (ln)” value was -0.181.
With U2C G6U C27U A43C C46U A69G C71U the “yeast fitness (ln)” value was -0.187.
With U2G G6U A43C C66A A70G C71U the “yeast fitness (ln)” value was -0.265.
For C27U A43C C66U A70U C71U, the “yeast fitness (ln)” value was -0.326.
In the case of G6A C27U C66U A69G A70U, the “yeast fitness (ln)” value is reported as -0.214.
With U2C C27U C46U C66U A70G C71U the “yeast fitness (ln)” value was -0.075.
In the case of U2G G6U C27U C46U C66U A69G A70U C71U, the “yeast fitness (ln)” value is reported as -0.336.
In the case of C46U C66U A70U, the “yeast fitness (ln)” value is reported as -0.103.
For G1A U2C G6A C46U C66A A69G A70G C71U, the “yeast fitness (ln)” value was -0.172.
With U2G C27U A43C A70G C71U the “yeast fitness (ln)” value was -0.151.
With U2G G6A C27U C46U C66U A69G A70G C71U the “yeast fitness (ln)” value was -0.216.
In the case of C66U A69G A70U, the “yeast fitness (ln)” value is reported as -0.0858.
In the case of G1A U2G G6A A43C C46U A69G C71U, the “yeast fitness (ln)” value is reported as -0.206.
In the case of G1A U2C G6A A43C C66U A69G A70G C71U, the “yeast fitness (ln)” value is reported as -0.0387.
With U2G C46U C66A A69G A70U the “yeast fitness (ln)” value was -0.0347.
For C27U A43C C46U A70U C71U, the “yeast fitness (ln)” value was -0.093.
For U2G A43C C46U C66A A70U, the “yeast fitness (ln)” value was -0.0637.
For U2C G6A C27U A43C C66U A70U C71U, the “yeast fitness (ln)” value was -0.309.
In the case of G1A G6U C27U A43C C46U C66A C71U, the “yeast fitness (ln)” value is reported as -0.138.
With G1A G6A A69G A70U the “yeast fitness (ln)” value was -0.166.
With A43C C46U A70U C71U the “yeast fitness (ln)” value was -0.131.
In the case of U2G G6A C46U C66A A69G A70U C71U, the “yeast fitness (ln)” value is reported as -0.382.
In the case of G1A C27U A43C C66U A69G C71U, the “yeast fitness (ln)” value is reported as -0.343.
For G1A G6A C27U C66A A69G A70G C71U, the “yeast fitness (ln)” value was -0.392.
For G1A U2G G6U A43C C46U C66U A69G A70U, the “yeast fitness (ln)” value was -0.299.
With C27U A43C the “yeast fitness (ln)” value was -0.0182.
In the case of G1A C27U A43C C66A A69G A70G C71U, the “yeast fitness (ln)” value is reported as -0.427.
With G6A C27U A43C C46U C66A A69G A70G the “yeast fitness (ln)” value was -0.229.
For U2C G6U A43C C66U A69G A70U C71U, the “yeast fitness (ln)” value was -0.479.
For U2C A43C, the “yeast fitness (ln)” value was -0.0265.
With U2C A69G A70G the “yeast fitness (ln)” value was -0.0175.
In the case of G6U C27U A43C C46U C66A A70G C71U, the “yeast fitness (ln)” value is reported as -0.211.
For G1A U2C G6U C27U A43C C46U C66A A70G, the “yeast fitness (ln)” value was -0.15.
For G1A U2G G6A C27U A43C A69G A70G C71U, the “yeast fitness (ln)” value was -0.354.
In the case of U2G G6A C46U A70G C71U, the “yeast fitness (ln)” value is reported as -0.144.
With U2C G6U A69G A70U the “yeast fitness (ln)” value was -0.117.
